# DENV2 CPE: protects cells from dengue virus 2 cytopathic effect; DENV2-infected cells, cytopathic effect rescue, plate reader; CPE inhibition, % at 9.99 µM; 350,000 tested, 1.7% active; AID 651640; in the data active means CPE inhibition above about 20%, passing the limit was not always enough; inconclusive means no clear call, values can overlap the other calls; tested in BHK-21 cells;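 further: 0% = median of neutral control wells and 100% = median of positive control wells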
# rRNA inh HTS: inhibits bacterial ribosomal RNA function over humanized ribosomes. GFP signal change (wild-type ribosome), % (test concentration not listed). E. coli WT GFP vs humanized-ribosome RFP mutants, fluorescence, 24 h; active compounds read low; DMSO median 0, no signal -100. 350,000 tested, 1.6% active;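 active means significant combined selectivity score with lowered wild-type GFP, culture density cut under 30%, mutant RFP and density less affected; inactive means any of these conditions unmet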
# MLL AF4-AF9 inh: blocks AF4 peptide binding to human AF9. P42568. AlphaScreen, biotin-AF4 peptide binding to FLAG-AF9. inhibition, % at 10 µM. 350,000 tested, 0.47% active. AID 651704;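 active means every replicate reaching a set inhibition limit, whatever the replicate mean, cut at about 25% in these data; inconclusive means mean inhibition reaches that limit but some replicates miss it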;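 further: 0% = plate neutral control median and 100% = total signal loss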
# S100A4 inh HTS: blocks human S100A4 binding to myosin IIA peptide; 360,000 tested, 0.14% active; P26447; inhibition, % at 10.7 µM; S100A4/TAMRA-MyoIIA peptide fluorescence polarization; AID 652163;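 active means mean inhibition of at least 70% across replicates, with every replicate also reaching that level; inconclusive means mean inhibition reaches 70% but some replicates fall short; inactive means mean inhibition below 70%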
# Target sequence (P26447 whole entry, looked up): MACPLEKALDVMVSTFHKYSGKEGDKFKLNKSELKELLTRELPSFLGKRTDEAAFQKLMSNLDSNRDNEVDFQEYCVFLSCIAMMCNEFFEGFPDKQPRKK
#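 Test system: S100A4 monomer protein; Medium: HEPES pH 7.2 with CaCl2, KCl, NaCl, DTT, Triton; Probe or stimulus: TAMRA-labelled myosin IIA heavy-chain peptide probe, 5 nM; Doses: one dose per compound; Times: polarization read 5 min after assay mix addition, stable 5–60 min; Benchmarks: neutral control DMSO, positive control TFP.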
# Cneo AK release: causes C. neoformans cell lysis | adenylate kinase release luminescence, 4 h; normalised: neutral wells 0, clomiphene wells 100 | lysis activity, % at 15 µM | 360,000 tested, 0.2% active | AID 651654;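 active means mean lysis activity across replicates of at least 80%, whatever share of replicates individually reach that level; inactive means mean lysis activity below 80%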
#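 Schedule: static 4 h at 37 °C with compound, 1 h detection; system: C. neoformans cells; benchmarks: Clomiphene as positive control; buffer or medium: fresh YPD medium; measure: luminescence rise reflecting yeast cell lysis; measured by: luminescent adenylate kinase detection reagent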
# PfHsp90 set2: reduces growth (ATP signal) of yeast expressing P. falciparum Hsp90; S. cerevisiae expressing PfHsp90, BacTiter-Glo ATP, 48 h; yeast lacking PDR1 and PDR3 efflux regulators; inhibition, % at 9.4 µM; 310,000 tested, 0.32% active; AID 504621;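 active means every replicate shows inhibition above about 80%, whatever the replicate mean, limit read from the data; inconclusive means mean inhibition reaches the set limit but some replicate falls short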;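 further: 0% = DMSO neutral controls and 100% = 20 µM radicicol positive controls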
# AID977621: wild-type E. coli growth inhibition versus H69 humanized strain – H69 mutant RFP, wild-type GFP, cherry-pick, dose response; shares compounds with rRNA inh HTS; fluorescence, 24 h; activity change, negative = inhibition at 50 µM; 1,900 tested, under 10 active;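 active means Wild-type ribosome reporter drop at least double the humanized mutant ribosome reporter drop, growth loss under a set limit; inconclusive means no clear call, values can overlap the other calls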;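 further: wild-type GFP and H69 mutant RFP strains grown together 50/50 in each well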
# AID977628: growth of wild-type and h24-humanized E. coli strains – h24 mutant RFP vs wild-type GFP, cherry-pick, dose response; shares compounds with rRNA inh HTS; 1,900 tested, under 10 active; activity change, negative = inhibition at 50 µM; E. coli WT GFP strain growth, fluorescence, 24 h; AID 977628;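 active means compound lowering the normal-ribosome reporter at least twice as much as the humanized-ribosome reporter, growth loss under a set limit; inconclusive means no clear call, values can overlap the other calls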;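 further: wild-type GFP and h24 humanized RFP strains co-cultured 1 to 1 per well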
# Starred values were filed as active, the others as inactive; ? = inconclusive; nt = no result given; ! = not confirmed by another sample. Hits are enriched below; roughly 3.2% of the tested compounds scored in any of these assays.
SMILES,DENV2 CPE,rRNA inh HTS,MLL AF4-AF9 inh,S100A4 inh HTS,Cneo AK release,PfHsp90 set2,AID977621,AID977628
C[C@@H]1CN([C@H](C)CO)C(=O)c2cccc(NC(=O)C3CC3)c2O[C@@H]1CN(C)C(=O)Nc1ccc2c(c1)OCO2,8,3,-10,0,1,nt,nt,nt
OC(COc1ccc(Cl)cc1)CN1CCN(c2ccccn2)CC1 (stereo not drawn),2,-22*,-2,-6,nt,-7,nt,-6.8
CCC(=O)Nc1ccc2c(c1)C(=O)N(C)C[C@H](OC)[C@H](C)CN(Cc1cncnc1)[C@@H](C)CO2,nt,-1,nt,nt,nt,nt,nt,nt
C[C@@H]1CN([C@H](C)CO)C(=O)c2cccc(NS(=O)(=O)c3cccs3)c2O[C@@H]1CN(C)S(=O)(=O)c1ccc(F)cc1,-8,3,2,-28,-1,nt,nt,nt
CN(Cc1ccccc1NS(=O)(=O)c1ccc(Cl)cc1)C1CCCCC1,-3,-29*,-2,-2,-4,nt,-6.9,?
Cc1cccc(-c2ccc([C@@H]3[C@H](CO)N4C(=O)CN(C(=O)c5cccnc5)C[C@@H]34)cc2)c1,-2,-1,12,15,nt,nt,nt,nt
COc1ccc(CNC(=O)N2CCc3nc(Nc4cc(OC)c(OC)c(OC)c4)ncc3C2)cc1,-8,nt,3,-2,-1,nt,nt,nt
C[C@@H]1CCCCO[C@H](CN(C)CC2CCCCC2)[C@@H](C)CN([C@H](C)CO)C(=O)c2cc(NC(=O)Nc3ccc(F)cc3)ccc2O1,-10,1,3,4,0,nt,nt,nt
COc1ccccc1NC(=O)CSc1nccn1Cc1ccc(F)cc1,?,-24*,7,-4,-1,-12,-4.8,nt
C[C@H](O)C#Cc1cnc2c(c1)C(=O)N([C@@H](C)CO)C[C@@H](C)[C@H](CN(C)C(=O)c1ccncc1)O2,-11,7,-4,2,-2,nt,nt,nt
C=CCSc1cc(C)nc2c(-c3ccccc3)c(C)nn12,3,-38*,nt,-4,-1,-21,-7.6,-4.8
C[C@H](CO)N1C[C@H](C)[C@@H](CN(C)C(=O)C2CCCCC2)OCCCC[C@H](C)Oc2ccc(NC(=O)C3CCCCC3)cc2C1=O,-6,-5,0,-2,-3,nt,nt,nt
Cc1onc(-c2ccccc2Cl)c1C(=O)N1CCN(Cc2ccc3c(c2)OCO3)CC1,nt,-20*,5,0,-1,-4,7.1,-9.4
C[C@@H]1CCCCO[C@@H](CN(C)Cc2ccc(Cl)c(Cl)c2)[C@H](C)CN([C@@H](C)CO)C(=O)c2cc(NC(=O)Nc3ccc(F)cc3)ccc2O1,nt,5,1,-7,0,nt,nt,nt
COc1ccccc1-c1c(C(F)(F)F)oc2cc(OC(=O)c3ccccc3[N+](=O)[O-])ccc2c1=O,nt,nt,nt,nt,-1,28,nt,nt
O=C(CC(c1ccccc1)c1cc(Br)ccc1O)N1CCCC1 (stereo not drawn),1,-20*,0,-4,nt,-1,nt,?
C[C@@H]1CN([C@@H](C)CO)C(=O)c2cc(NC(=O)Nc3ccc(C(F)(F)F)cc3)ccc2O[C@@H]1CN(C)C(=O)Nc1ccc(F)cc1,2,-1,4,-16,-1,nt,nt,nt
Cc1ccc(S(=O)(=O)N2CCCN(S(=O)(=O)c3ccccc3Br)CC2)cc1,1,-17*,-4,6,-2,4,-17,?
NS(=O)(=O)c1cccc(NC(=O)COc2ncnc3c2cnn3-c2ccccc2)c1,nt,-20*,-2,4,nt,-11,?,nt
O=C1CC[C@@H]2c3[nH]c4ccc(F)cc4c3CCN12,0,nt,3,-30,-3,nt,nt,nt
COc1ccc(OC)c(-c2csc(NC(=O)C3COc4ccccc4O3)n2)c1 (stereo not drawn),7,-23*,-1,-6,nt,-19,-4.4,nt
CC1=NOC(=O)/C1=C\c1ccc(-c2ccc(Br)cc2C(=O)O)o1,-10,19,-3,1,1,-3,nt,nt
O=C(Nc1ccc2c(c1)OCO2)c1cccc(S(=O)(=O)N2CCCC2)c1,-5,-14*,6,-4,nt,-13,?,nt

# Source: PubChem BioAssay (Broad Institute)
